Measurements published in ChEMBL document CHEMBL2163200, “Synthesis, biological evaluation, and structure-activity relationships of novel substituted N-phenyl ureidobenzenesulfonate derivatives blocking cell cycle progression in S-phase and inducing DNA double-strand breaks” (J Med Chem, 2012).
Activity calls are given as the source filed them. The calls are words filed in the database; no cut-off is given here.

Experiments:
M21 [1] = assay: Cytotoxicity against human M21 cells after 48 hrs by SRB assay; type: functional, cell-based; conditions: M21, 48 h
How it was run: (§1)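 NCI sulforhodamine B protocol. Cells were grown in high-glucose DMEM with 5% FBS and seeded per well at 4 × 10^3 (HT-29), 3.5 × 10^3 (M21) or 3 × 10^3 (MCF-7), then allowed 24 h to attach. Serial dilutions from 200 μM to 780 nM final were applied in DMSO <0.5% for 48 h. Cells were fixed with cold TCA (10% final) and stained with SRB, with absorbance read at 530–568 nm. Growth inhibition was computed against day-0 plates, giving the 50% inhibitory concentration. At least two experiments in triplicate, CV <10%.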

Jurkat [2] = assay: Cell cycle arrest in human Jurkat E6-1 cells assessed as accumulation at S phase at 4.8 uM after 24 hrs by FACS flow cytometry; type: functional
How it was run: (§2)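 Jurkat E6 T-lymphoblasts in RPMI 1640 with 10% FBS, 37 °C, 5% CO2. […] Chicken red blood cells were added as internal standard. Cells were fixed in ice-cold EtOH and stained with 1 μg/mL DAPI on ice for 1 h before flow cytometry of phase distribution. Vehicle control was 0.5% DMSO.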

Jurkat [3] = assay: Cell cycle arrest in human Jurkat E6-1 cells assessed as accumulation at G0/G1 phase at 4.8 uM after 24 hrs by FACS flow cytometry; type: functional
How it was run: (§3)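 Jurkat E6 cells cultured in RPMI 1640 with 10% FBS at 37 °C, 5% CO2. Compounds serially diluted in medium, starting 50% above the M21 IC50. 4.0 × 10^5 cells were exposed for 24 h. Cells were washed with PBS, chicken red blood cells added as internal standard, and fixed in ice-cold EtOH. After 1 h on ice in PBS with 1 μg/mL DAPI, phase distribution was read by flow cytometry. DMSO-treated cells served as control.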

Jurkat [4] = assay: Cell cycle arrest in human Jurkat E6-1 cells assessed as accumulation at G2/M phase at 4.8 uM after 24 hrs by FACS flow cytometry; type: functional
How it was run: (§4)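 Jurkat E6 cells grown in RPMI 1640 with 10% FBS at 37 °C, 5% CO2. Compounds were serially diluted in medium starting 50% above the M21 IC50. 4.0 × 10^5 cells were exposed for 24 h, then washed and spiked with chicken red blood cells as internal standard. Cells were fixed in ice-cold ethanol, stained with 1 μg/mL DAPI on ice for 1 h, and phase distribution was read by flow cytometry. The control was 0.5% DMSO.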

MCF7 = assay: Cytotoxicity against human MCF7 cells after 48 hrs by SRB assay; type: functional, cell-based; conditions: MCF7, 48 h; how it was run: as §1
HT-29 = assay: Cytotoxicity against human HT-29 cells after 48 hrs by SRB assay; type: functional, cell-based; conditions: HT-29, 48 h; how it was run: as §1
Jurkat [5] = assay: Cell cycle arrest in human Jurkat E6-1 cells assessed as accumulation at S phase at 7.5 uM after 24 hrs by FACS flow cytometry; type: functional; how it was run: as §2
Jurkat [6] = assay: Cell cycle arrest in human Jurkat E6-1 cells assessed as accumulation at G0/G1 phase at 7.5 uM after 24 hrs by FACS flow cytometry; type: functional; how it was run: as §3
Jurkat [7] = assay: Cell cycle arrest in human Jurkat E6-1 cells assessed as accumulation at G2/M phase at 7.5 uM after 24 hrs by FACS flow cytometry; type: functional; how it was run: as §4
HT-1080 = assay: Antitumor activity against human HT1080 cells xenografted in chicken chorioallantoic membrane assessed as inhibition of tumor growth at 30 ug per egg, iv administered on day 11 measured on day 17 by CAM assay; type: functional
How it was run: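 HT-1080 fibrosarcoma cells (3.5 × 105/egg) were applied onto freshly exposed CAM of fertilized chicken eggs. On day 11, drug from a DMSO stock was diluted in Cremophor EL/99% ethanol/PBS (1/1/14 v/v) and 100 μL was injected into a vein under the CAM. Groups of 10–12 eggs were kept to day 17, embryos were euthanized at 4 °C for ≥4 h, and tumor wet weight was recorded.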

Jurkat [8] = assay: Cell cycle arrest in human Jurkat E6-1 cells assessed as accumulation at S phase at 0.84 uM after 24 hrs by FACS flow cytometry; type: functional; how it was run: as §4
Jurkat [9] = assay: Cell cycle arrest in human Jurkat E6-1 cells assessed as accumulation at G2/M phase at 0.84 uM after 24 hrs by FACS flow cytometry; type: functional; how it was run: as §3
Jurkat [10] = assay: Cell cycle arrest in human Jurkat E6-1 cells assessed as accumulation at G0/G1 phase at 0.84 uM after 24 hrs by FACS flow cytometry; type: functional; how it was run: as §3
[11] = Toxicity in fertilized chicken embryo assessed as mortality rate at 30 ug per egg, iv administered on day 11 measured on day 17 by CAM assay; type: organism-based, Gallus gallus; conditions: in vivo, read-out: Activity
How it was run: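 Fertilized chicken eggs grafted on the CAM with HT-1080 cells (3.5 × 105/egg) received a 100 μL intravenous injection under the CAM on day 11. The drug was diluted in Cremophor EL/99% ethanol/PBS (1/1/14 v/v). Groups held 10–12 eggs and were incubated until day 17, when dead embryos and signs of toxicity were counted per group.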

Jurkat [12] = assay: Cell cycle arrest in human Jurkat E6-1 cells assessed as accumulation at S phase at 1.7 uM after 24 hrs by FACS flow cytometry; type: functional; how it was run: as §4
Jurkat [13] = assay: Cell cycle arrest in human Jurkat E6-1 cells assessed as accumulation at G2/M phase at 1.7 uM after 24 hrs by FACS flow cytometry; type: functional; how it was run: as §3
Jurkat [14] = assay: Cell cycle arrest in human Jurkat E6-1 cells assessed as accumulation at G0/G1 phase at 1.7 uM after 24 hrs by FACS flow cytometry; type: functional; how it was run: as §3
M21 [15] = assay: Induction of DNA damage response in human M21 cells assessed as phosphorylation of H2AX into gammaH2AX at IC50 after 24 hrs by DAPI staining-based immunofluorescence assay; type: functional, cell-based
How it was run: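 M21 cells (1 × 10^5) on fibronectin-coated coverslips, grown 24 h, then exposed to agent for 24 h at 37 °C; 0.5% DMSO control. Fixed with 3.7% formaldehyde and permeabilized with 0.1% saponin/3% BSA. Probed with mouse anti-H2AX pS139 antibody for 2 h at room temperature. Nuclei counterstained with DAPI; nuclear γH2AX foci viewed by epifluorescence microscopy.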

Jurkat [16] = assay: Cell cycle arrest in human Jurkat E6-1 cells assessed as accumulation at G0/G1 phase at 17 uM after 24 hrs by FACS flow cytometry; type: functional; how it was run: as §3
Jurkat [17] = assay: Cell cycle arrest in human Jurkat E6-1 cells assessed as accumulation at G2/M phase at 17 uM after 24 hrs by FACS flow cytometry; type: functional; how it was run: as §4
Jurkat [18] = assay: Cell cycle arrest in human Jurkat E6-1 cells assessed as accumulation at S phase at 17 uM after 24 hrs by FACS flow cytometry; type: functional; how it was run: as §4
Jurkat [19] = assay: Cell cycle arrest in human Jurkat E6-1 cells assessed as accumulation at S phase at 9.3 uM after 24 hrs by FACS flow cytometry; type: functional; how it was run: as §2
Jurkat [20] = assay: Cell cycle arrest in human Jurkat E6-1 cells assessed as accumulation at G0/G1 phase at 9.3 uM after 24 hrs by FACS flow cytometry; type: functional; how it was run: as §3
Jurkat [21] = assay: Cell cycle arrest in human Jurkat E6-1 cells assessed as accumulation at G2/M phase at 9.3 uM after 24 hrs by FACS flow cytometry; type: functional; how it was run: as §4
Jurkat [22] = assay: Cell cycle arrest in human Jurkat E6-1 cells assessed as accumulation at G2/M phase at 6.6 uM after 24 hrs by FACS flow cytometry; type: functional; how it was run: as §4
Jurkat [23] = assay: Cell cycle arrest in human Jurkat E6-1 cells assessed as accumulation at S phase at 6.6 uM after 24 hrs by FACS flow cytometry; type: functional; how it was run: as §2
Jurkat [24] = assay: Cell cycle arrest in human Jurkat E6-1 cells assessed as accumulation at G0/G1 phase at 6.6 uM after 24 hrs by FACS flow cytometry; type: functional; how it was run: as §3

Row | SMILES | IC50 (M21 [1]) | IC50 (MCF7) | IC50 (HT-29) | TGI (HT-1080) | Activity (M21 [15]) | other results
1 | Cc1cccc(OS(=O)(=O)c2ccc(NC(=O)NCCCl)cc2)c1 | 7.2 µM | 17 µM | 11 µM |  |  | Activity (Jurkat [2]): 52%; Activity (Jurkat [3]): 35%; Activity (Jurkat [4]): 13%
2 | O=C(NCCCl)Nc1cccc(S(=O)(=O)Oc2ccc(O)cc2)c1 | 73 µM | 87 µM | 120 µM |  |  | Activity (Jurkat [5]): 54%; Activity (Jurkat [6]): 24%; Activity (Jurkat [7]): 22%
3 | O=C(NCCCl)Nc1ccc(S(=O)(=O)Oc2ccc(O)cc2)cc1 | 1.2 µM | 1.3 µM | 1.5 µM | 69% |  | Activity (Jurkat [8]): 53%; Activity (Jurkat [9]): 20%; Activity (Jurkat [10]): 27%; mortality at 6 days [11]: 15%
4 | CCCc1ccccc1OS(=O)(=O)c1ccc(NC(=O)NCCCl)cc1 | 2.1 µM | 3.6 µM | 2.5 µM | 49% | Active | Activity (Jurkat [12]): 73%; Activity (Jurkat [13]): 11%; Activity (Jurkat [14]): 16%
5 | COc1ccc(OS(=O)(=O)c2ccc(NC(=O)NCCCl)cc2)cc1 | 18 µM | 27 µM |  |  |  | Activity (Jurkat [16]): 43%; Activity (Jurkat [17]): 15%; Activity (Jurkat [18]): 42%
6 | CCc1ccccc1OS(=O)(=O)c1ccc(NC(=O)NCCCl)cc1 | 13 µM | 19 µM | 17 µM | 49% | Active | Activity (Jurkat [19]): 77%; Activity (Jurkat [20]): 6%; Activity (Jurkat [21]): 17%
7 | CCCc1ccccc1OS(=O)(=O)c1ccc(NC(=O)NCCCCl)cc1 | 13 µM | 15 µM |  |  | Active | Activity (Jurkat [22]): 8%; Activity (Jurkat [23]): 67%; Activity (Jurkat [24]): 25%
